# Most compounds without a hit are left out; they make up all but 1.5% or so of the library.
# Cardio protect – cardioprotection against H2O2-induced cell death, primary screen, uHTS, H9c2 cells, ATPLite luminescence | AID 588492, 2011 | 360,000 tested, 0.63% active | H9c2 cardiomyocytes, H2O2 injury protection, 2 h | protection from H2O2 cell death, % at 20 µM;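 active = compounds giving at least 50% protection of heart cells from peroxide-induced death in the single-dose screen, raw or plate-pattern-corrected value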;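 note: 0% = DMSO wells with peroxide and 100% = DMSO wells without peroxide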
# Tb MetRS inh – T. brucei MetRS inhibitors, primary screen, biochemical, luminescence; 360,000 tested, 0.4% active; purified T. brucei MetRS, ATP depletion, Kinase-Glo luminescence; inhibition, % at 11.9 µM;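 active = inhibition above a per-plate cutoff of the control wells' mean inhibition plus 3 SD, cut at about 5.5% in these data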;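 note: 0% = DMSO wells median and 100% = median of wells with control inhibitor compound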
#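 System: purified T. brucei MetRS enzyme / Detection: Kinase-Glo luciferase luminescence reporting remaining unconsumed ATP / Medium: HEPES buffer with MgCl2, KCl, DTT, spermine, BSA, pyrophosphatase / Replication: singlicate, one well per compound / Evaluation: percent inhibition relative to median high and low control wells / Schedule: 2 h aminoacylation at 25 °C after 15 min preincubation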
# Rin1-Abl PPI inh – inhibitors of Rin1-Abl protein binding, primary screen, biochemical, TR-FRET | Tyrosine-protein kinase ABL1 (Homo sapiens) + Ras and Rab interactor 1 (Homo sapiens), … | inhibition, % at 7.35 µM | 360,000 tested, 0.4% active | AID 588664, 2011; in the data active = inhibition above about 5%, passing the limit was not always enough
# PKA-R1A act – activators of PKA-R1A holoenzyme, primary screen, biochemical, fluorescence polarization, Cy5-IP20, bovine R1A, mouse PKAc | cAMP-dependent protein kinase type I-alpha regulatory subunit (Bos taurus) + … | PKA-R1A dissociation; scaled: DMSO 0%, 113 µM cGMP 100% | activation, % at 11.4 µM | 340,000 tested, 0.083% active | AID 504707, 2011;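 active = percent activation above the mean of all tested compounds plus 3 SD, cut at about 19% in these data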;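 note: higher means more PKAc released from R1A so a rise in polarization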
# PKA-R2B activ – activators of PKA-R2B holoenzyme, primary screen, biochemical, fluorescence polarization, Cy5-IP20, human; AID 504700, 2011; 340,000 tested, 0.079% active; cAMP-dependent protein kinase catalytic subunit beta (Homo sapiens) + cAMP-dependent …; PKA-R2B holoenzyme dissociation; R2B truncated from residue 108, S112A mutant; 0% DMSO only, 100% 113 µM cGMP; activation, % at 11.4 µM;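 active = activation above a cutoff set at the mean over all compounds plus 3 SD, cut at about 18% in these data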;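 note: higher means more holoenzyme dissociation and a rise in polarization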
# Target sequence (P31323 whole entry, looked up, other chains not shown, the tested form may be a part): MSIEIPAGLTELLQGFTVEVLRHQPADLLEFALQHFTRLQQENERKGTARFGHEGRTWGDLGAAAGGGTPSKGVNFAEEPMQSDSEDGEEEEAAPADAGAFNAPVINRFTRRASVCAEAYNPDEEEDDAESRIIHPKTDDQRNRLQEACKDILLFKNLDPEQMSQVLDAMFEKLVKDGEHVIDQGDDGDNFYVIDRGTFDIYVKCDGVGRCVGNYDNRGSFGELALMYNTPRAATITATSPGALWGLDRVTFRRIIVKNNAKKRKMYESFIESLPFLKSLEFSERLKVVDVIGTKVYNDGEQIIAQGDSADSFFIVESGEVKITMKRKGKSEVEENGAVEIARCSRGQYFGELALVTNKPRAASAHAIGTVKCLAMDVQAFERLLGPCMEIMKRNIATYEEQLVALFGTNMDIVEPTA
# TbMetRS confirm – T. brucei MetRS inhibitors, confirmation, biochemical, luminescence; shares compounds with Tb MetRS inh; T. brucei MetRS enzyme, luminescence (ATP depletion); inhibition, % at 11.9 µM; 1,400 tested, 93% active; in the data active = inhibition above about 7%
# Jurkat tox – Jurkat T cell cytotoxicity, cytotoxicity control for T. brucei MetRS inhibitor project, luminescence, high throughput; shares compounds with Tb MetRS inh; Jurkat cells viability, ATP luminescence; inhibition, % at 8.3 µM; 1,400 tested, 12% active; AID 624413, 2012; in the data active = inhibition above about 15%;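 note: 0% = vehicle and 100% = reference inhibitor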
# Tb MetRS inh FP – T. brucei MetRS inhibitors, orthogonal assay for T. brucei MetRS inhibitor project, biochemical, fluorescence polarization; shares compounds with Tb MetRS inh; purified T. brucei MetRS; inhibition, % at 11.9 µM; 1,400 tested, 44% active; in the data active = inhibition above about 17%;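 note: 0% = vehicle wells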
# * marks the source's active call; other numbers are inactive results; nt = no result shown.
SMILES,Cardio protect,Tb MetRS inh,Rin1-Abl PPI inh,PKA-R1A act,PKA-R2B activ,TbMetRS confirm,Jurkat tox,Tb MetRS inh FP
Cc1cccc(NC(=O)CCC(=O)N/N=C/c2ccc(O)cc2O)c1,69*,54*,-2,6,-9,81*,0,46*
O=C(CN(Cc1ccco1)C(=O)c1ccc(F)cc1)Nc1ccccc1Br,4,0,-2,4,-5,nt,nt,nt
Cc1ccc(C(O)c2ncc(-c3ccc4ccccc4c3)[nH]2)cc1 (stereo unspecified),-8,0,-1,nt,nt,nt,nt,nt
O=C(C1CCCN1S(=O)(=O)c1ccc(Cl)cc1)N1CCN(c2ccccc2)CC1 (stereo unspecified),-2,0,3,-12,2,nt,nt,nt
CCCCc1c(-c2ccccc2OC)ncn1CCc1cccc(Cl)c1,nt,5.8*,nt,nt,nt,16*,36*,5
O=C(CNC(=O)c1ccc(Cl)cc1Cl)Nc1ccc(F)cc1,-2,10*,0,13,-7,27*,-1,14
C/C(=N/NC(=O)CN1CCN(Cc2ccccc2)CC1)c1ccc([N+](=O)[O-])cc1,-1,0,-6,-5,-7,nt,nt,nt
COc1ccc(OC)c(S(=O)(=O)NCC(=O)O)c1,-3,0,-1,0,-3,nt,nt,nt
CCOc1ccc(S(=O)(=O)Nc2cc(Cl)ccc2O)cc1,-30,16*,-1,-3,-19,33*,10,11
COc1ccc(C2CC(c3ccc(Cl)cc3Cl)Nc3nc(N)nn32)cc1 (stereo unspecified),-20,7.5*,3,-2,0,14*,-4,0
COc1ccccc1CCNC(=O)c1cc(COc2cccc(C(F)(F)F)c2)on1,-4,0,-5,-5,-9,nt,nt,nt
O=C(Nc1ccccc1)Nc1nnc(CSCc2ccccc2Cl)s1,-14,12*,0,-17,-2,61*,-1,55*
O=C(Cc1ccc(Br)cc1)N/N=C/c1ccc(-c2cccc(C(=O)O)c2)o1,-5,6.9*,-1,-1,-11,16*,0,5
c1ccc2c(c1)CCN(c1ncnc3c1[nH]c1ccccc13)C2,-37,13*,0,-7,4,9.1*,46*,10
Cc1cc(-c2ccccc2)nc(Nc2nc3c(C)cccc3c(=O)[nH]2)n1,-19,0,-2,-6,3,nt,nt,nt
COc1ccc(/C=C2\SC(=O)N=C2N)cc1,0,22*,-2,-1,9,67*,1,37*
CCOC(=O)C1(Cc2ccccc2)CCN(Cc2cc(OC)c3c(c2)OCO3)CC1,-3,0,3,0,6,nt,nt,nt
O=C(CCn1c(=O)oc2ccccc21)Nc1ccc2c(c1)OCCO2,-1,21*,0,1,-3,0,14,1
COc1cccc(N2CCN(c3ncnc4c3[nH]c3ccc(F)cc34)CC2C)c1 (stereo unspecified),-35,8.5*,3,-5,-9,12*,95*,14
O=C(Nc1ccc(Cl)cc1)Nc1ccc(S(=O)(=O)Nc2ncccn2)cc1,-5,6.2*,0,2,-3,8.4*,-1,2
Cc1ccc2nc(SCC(=O)Nc3ccc(F)c([N+](=O)[O-])c3)[nH]c2c1,0,39*,-2,-4,-3,50*,19*,27*
COc1ccccc1NS(=O)(=O)c1cccc(NC(=O)Nc2cccc(Cl)c2)c1,-8,31*,-2,-4,-1,41*,7,72*
Cc1ccc(-c2csc(NC(=O)CSc3nnc4c(n3)[nH]c3ccccc34)n2)cc1,-7,7.7*,1,7,2,15*,18*,9
O=C(c1ccco1)N1CCN(C(c2coc3ccc(Cl)cc3c2=O)c2nnnn2C2CCCC2)CC1 (stereo unspecified),43,-1,-2,-8,7,nt,nt,nt
CCCCCc1ccc(CC(=O)N2CCOCC2)cc1,-2,-1,0,1,-1,nt,nt,nt
SMILES,Cardio protect,Tb MetRS inh,Rin1-Abl PPI inh,PKA-R1A act,PKA-R2B activ,TbMetRS confirm,Jurkat tox,Tb MetRS inh FP
COc1ccc(S(=O)(=O)Nc2cccc(C(C)=O)c2)cc1Br,-5,0,0,-5,4,nt,nt,nt
O=C(O)CSc1nnc2c(n1)[nH]c1ccccc12,7,1,-3,-3,-1,nt,nt,nt
CCCCC(=O)Nc1cccc(NC(=O)c2cccnc2Cl)c1,-2,0,0,-10,-4,nt,nt,nt
CS(=O)(=O)N1CCC(Oc2cccc(C(=O)NCCCC3CCCC3)c2)CC1,-4,0,4,9,7,nt,nt,nt
O=C(c1ccncc1)c1ccc(N2CCN(C3CC(=O)N(Cc4ccccc4)C3=O)CC2)cc1 (stereo unspecified),-6,15*,-4,-15,-10,28*,13,6
COC(=O)c1ccc(NC(=O)Cn2nc(C)cc2C)cc1,0,0,3,0,-6,nt,nt,nt
Cc1nn(-c2ccccc2)c(C)c1/C=N/Nc1nc2ccccc2[nH]1,-4,8.0*,-1,-5,-9,14*,9,13
C=CCNC(=O)CC(=O)N/N=C/c1cccs1,8,0,-2,-2,0,nt,nt,nt
COc1ccc(OCc2cc(C(=O)NCc3nc(C)cs3)no2)c(Cl)c1,-4,6.2*,-5,1,5,29*,1,21*
Cc1cccc(CC(Cc2nc3ccccc3[nH]2)c2nc3ccccc3[nH]2)c1 (stereo unspecified),-32,8.4*,-1,-6,-5,21*,10,9
CNc1ccccc1C(=O)OC(C)C(=O)Nc1ccc(Cl)cn1 (stereo unspecified),-4,-1,1,14,-3,nt,nt,nt
O=c1[nH]c2cc3ccccc3cc2nc1-c1nnnn1Cc1ccccc1,nt,22*,nt,nt,nt,38*,9,18*
O=C(CCOc1ccccc1)Nc1ccnn1C1CCN(CCc2ccccc2)CC1,0,0,4,-14,6,nt,nt,nt

# High-throughput results (PubChem)
